Assay results of several laboratories.
Each line is one published result; the experiments were not run side by side. ≈ marks a conversion by molar mass, not a printed value.

SMILES | target or system | assay | system | conditions | endpoint | result
CC(C)=CCC/C(C)=C/CO | Cryptococcus neoformans | microbial killing, broth dilution |  | clinical isolate | MFC | 800 µg/mL (≈ 5190 µM)
Cc1nn(-c2ccccc2)c2c1C(c1ccc(Cl)cc1)N(C(=O)c1ccncc1)N2 (stereo not shown) | Cryptococcus neoformans | microbial growth |  | clinical isolate | MIC | 32 µg/mL (≈ 76.9 µM)
COC1=CC(=O)c2ccccc2C1=O | Nakaseomyces glabratus | microbial growth, broth dilution | ATCC2001 | 24 h | MIC | 25 µg/mL (≈ 133 µM)
Cc1nn(-c2ccccc2)c2c1C(c1ccc([N+](=O)[O-])cc1)N(C(=O)c1ccncc1)N2 (stereo not shown) | Cryptococcus neoformans | microbial growth |  | clinical isolate | MIC | 64 µg/mL (≈ 150 µM)
CO[C@]12C[C@@H](COC(=O)c3cncc(Br)c3)CN(C)[C@@H]1Cc1cn(C)c3cccc2c13 | CNE-2 | cell growth or viability, MTT |  | 48 h | IC50 | 12900 nM
Cc1nn(-c2ccccc2)c2c1C(c1c[nH]c3ccccc13)N(C(=O)c1ccncc1)N2 (stereo not shown) | Cryptococcus neoformans | microbial growth |  | clinical isolate | MIC | 4 µg/mL (≈ 9.51 µM)
Nc1ccc(/C=C/C(=O)N2CCc3c(oc4c(-c5ccc(F)cc5)cc(-c5ccc(C(=O)N6CCC(F)(F)CC6)nn5)cc34)C2)cn1 | ASPC1 | cell growth or viability, CCK-8 |  | 72 h | IC50 | 340 nM
C=CC(=O)N1CCN(c2nc(=O)n(-c3c(C)ccnc3C(C)C)c3nc(-c4c(O)cccc4F)c(F)cc23)[C@@H](C)C1 | NCI-H358 | cell growth or viability, ATP luminescence |  |  | IC50 | 44.1 nM
Cc1nn(-c2ccccc2)c2c1C(c1ccc(O)cc1)N(C(=O)c1ccncc1)N2 (stereo not shown) | Cryptococcus neoformans | microbial growth |  | clinical isolate | MIC | > 100 µg/mL
C[C@@H]1[C@H](O)[C@@H](C)/C=C/C=C/C=C/C=C/C=C/C=C/C=C/[C@H](O[C@@H]2O[C@H](C)[C@@H](O)[C@H](N)[C@@H]2O)C[C@@H]2O[C@](O)(C[C@@H](O)C[C@@H](O)[C@H](O)CC[C@@H](O)C[C@@H](O)CC(=O)O[C@H]1C)C[C@H](O)[C@H]2C(=O)O | Nakaseomyces glabratus | microbial growth, broth dilution | ATCC2001 | 24 h | MIC | 4 µg/mL (≈ 4.33 µM)
C=C(F)C(=O)N1CCN(c2nc(OC[C@@H]3CCCN3C)nc3c2CCN(c2cccc4cccc(Cl)c24)C3)C[C@@H]1CC#N | SW756 | cell growth or viability, ATP luminescence |  |  | IC50 | 888 nM
C=CC(=O)NC1CCN(c2ncc3ncnc(Nc4ccc(Oc5ccc6c(c5)ncn6C)c(C)c4)c3n2)CC1 | LUDLU-1 | cell growth or viability |  |  | EC50 | 6210 nM
CC(C)=CCCC(C)=CC=O (mixture of isomers) | Cryptococcus neoformans | microbial killing, broth dilution |  | clinical isolate | MFC | 1600 µg/mL
